The list is not random: actives were taken first. Their share in the collection is about 1.5%.
CXCR6 block – CXCR6 (human) receptor inhibition | inhibition, % at 20 µM | 360,000 tested, 0.36% active | CHO-K1 PathHunter CXCR6 beta-arrestin, luminescence | AID 602244 | O00574; in the data active means inhibition above about 34%, passing the limit was not always enough;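 further: antagonist mode with CXCL16 agonist at 10 nM final; 0% = 10 nM CXCL16 with DMSO and 100% = unstimulated wells without agonist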
APJ antag – blocks the human apelin receptor APJ | inhibition, % at 20 µM | 330,000 tested, 0.32% active | CHO-K1 APJ beta-arrestin complementation, luminescence;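 active means inhibition above about 40% at 20 µM, limit read from the data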;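 further: cells challenged with 10 nM apelin-13 agonist together with compound; plate controls were apelin-13 plus DMSO wells for no effect and DMSO wells lacking apelin-13 for full effect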
EBI2 antag – EBI2 (human) antagonism; P32249; EBI2 beta-arrestin recruitment, luminescence, 7a,25-OHC stimulated; 360,000 tested, 0.81% active; inhibition, % at 5 µM; in the data active means inhibition above about 38%;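 further: enzyme fragment complementation signal reports receptor beta-arrestin coupling in cells; 0% = agonist plus DMSO wells and 100% = wells without agonist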
APJ ag – APJ receptor agonism; AID 2520; 330,000 tested, 0.11% active; CHO-K1 APJ PathHunter beta-arrestin, luminescence; 0% DMSO wells, 100% apelin; activation, % at 20 µM; P35414;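 active means activation more than six SD over the plate average, tested at 20 µM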;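 further: 0% = DMSO alone and 100% = apelin-13 at 10 nM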
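system = engineered CHO-K1 APJ arrestin reporter cells | input = 1000 cells per well | timing = overnight seeding, 90 min compound at 25 °C, 1 h detection | measured by = enzyme-fragment complementation luminescence | read-out = beta-arrestin recruitment to APJ as agonist activity, luminescent signal | control set = negative DMSO alone, positive Apelin-13 at 10 nM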
CCR6 antagonist – antagonists of human CCR6 receptor; inhibition, % at 20 µM; P51684; 340,000 tested, 0.49% active; CHO-K1 CCR6 PathHunter beta-arrestin, luminescence, CCL20-stimulated;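 active means compounds whose inhibition of the agonist-driven luminescence signal at 20 µM reaches about 50%, limit read from the data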;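 further: cells stimulated with CCL20 at 14 nM final; plate controls were DMSO with CCL20 for no effect and DMSO without agonist for full effect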
Target sequence (P51684 whole entry, looked up): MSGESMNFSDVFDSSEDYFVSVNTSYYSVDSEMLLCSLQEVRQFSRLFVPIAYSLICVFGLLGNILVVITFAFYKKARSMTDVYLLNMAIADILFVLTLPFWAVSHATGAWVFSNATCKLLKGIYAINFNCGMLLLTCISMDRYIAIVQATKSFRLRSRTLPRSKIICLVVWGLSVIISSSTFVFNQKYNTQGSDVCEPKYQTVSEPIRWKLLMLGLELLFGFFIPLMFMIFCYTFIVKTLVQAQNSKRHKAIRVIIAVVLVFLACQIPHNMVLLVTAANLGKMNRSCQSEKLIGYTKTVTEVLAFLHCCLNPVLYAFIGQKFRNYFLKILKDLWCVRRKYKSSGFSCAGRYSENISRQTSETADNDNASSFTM
EBI2 antag conf – EBI2 (human) antagonism, single concentration confirmation; AID 651997; inhibition, % at 5 µM; 2,400 tested, 29% active; EBI2 beta-arrestin luminescence, 7a,25-OHC antagonism; shares compounds with EBI2 antag;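 active means inhibition of at least 50%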
EBI2 agonist – EBI2 agonism counter-screen. EBI2-expressing cells, agonist mode, luminescence, 60 min; 0% vehicle, 100% 7α,25-dihydroxycholesterol control. activation, % at 5 µM. 2,400 tested, under 10 active. shares compounds with EBI2 antag;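 active means activation of at least 50%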
bGal cs – counter-screen for EBI2 antagonists: E. coli beta-galactosidase inhibition; purified beta-galactosidase, luminescent Galacton Star, 15 min; AID 652176; 2,400 tested, 1% active; inhibition, % at 5 µM; shares compounds with EBI2 antag;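 active means replicate-average signal at least 3 plate SD below neutral wells, shown as high inhibition, flagging enzyme-inhibiting false positives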;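 further: 0% = DMSO wells with enzyme and 100% = wells lacking enzyme; higher means stronger loss of beta-gal luminescence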
Active calls of the source: *; . = not tested or not shown.

SMILES	CXCR6 block	APJ antag	EBI2 antag	APJ ag	CCR6 antagonist	EBI2 antag conf	EBI2 agonist	bGal cs
C(=N\N(c1ccccc1)c1ccccc1)/c1ccc(N2CCOCC2)s1	4	1	56*	-6	14	20	2	4
CSc1ncnc2c1ncn2CCCNCC(c1ccccc1)c1ccccc1	2	.	11	.	.	.	.	.
C=CCn1c(SCc2ccc(C(=O)Nc3ccccc3)cc2)nnc1-c1ccccc1	5	-30	49*	-5	1	15	1	10
O=C(c1ccc(Br)cc1)c1cc(-c2ccccn2)c(N2CCOCC2)s1	3	13	37*	-3	27	39	-2	-16
COC/C=C/C1=CC2=CC(=O)C(C)(OC(=O)c3cnc4ccccc4n3)C(=O)C2=CN1C(CO)CO (configuration not stated)	-11	-17	-26	8	-4	.	.	.
CC(C)NC(=O)N(Cc1ccccc1)Cc1cccs1	9	5	7	-5	16	.	.	.
CCOC(=O)c1ccc(NC(=O)CCS(=O)(=O)Cc2ccccc2)cc1	-4	13	-4	7	7	.	.	.
CCOC(=O)c1sc(-c2ccc(Cl)cc2)nc1O	1	-11	-6	-2	-11	.	.	.
COC(=O)Cc1ccc(NC(=O)c2ccc3c(c2)C(=O)N(Cc2ccco2)C3=O)cc1	-8	-8	52*	-2	10	24	2	9
O=C(COC(=O)COc1ccc(Cl)cc1)Nc1ncc(Br)s1	0	26	2	0	13	.	.	.
O=C(/C=C/c1cccc(Br)c1)N1CCN(c2ccccn2)CC1	6	4	77*	-1	11	46	1	-10
Cc1cccc(OCc2nnc(SCC(=O)N3c4ccccc4CCc4ccccc43)o2)c1	4	2	52*	-2	19	5	0	3
C(=C\c1ccccc1)/CN1CCN(C(c2cccs2)c2nnnn2-c2ccc3c(c2)OCCO3)CC1 (configuration not stated)	8	.	72*	.	.	30	0	-17
CCCCC[C@@H](C)N1C[C@@H](COCc2ccccc2)Oc2cc(N3CC[C@H](O)C3)ccc2S1(=O)=O	3	.	53*	.	.	18	-2	-14
Cc1ccc(C(=O)COC(=O)CN2C(=O)C3C4CCC(C4)C3C2=O)cc1C (configuration not stated)	0	8	4	-7	-5	.	.	.
COc1ccc(C2c3ccc(O)cc3Oc3ncn4nc(-c5cccnc5)nc4c32)cc1OC (configuration not stated)	13	5	81*	-2	13	55*	-1	9
COc1ccc2c(CN(Cc3ccccc3)Cc3ccccc3)cc(=O)oc2c1	6	.	52*	.	.	21	-1	-13
COc1ccc2cc(-c3[nH]ncc3CN3CCCC3c3nonc3C)ccc2c1 (configuration not stated)	-3	-26	46*	0	-2	28	0	6
COc1ccc(CCNC(=O)C23CN(Cc4ccccc4)CC2C(c2cccc([N+](=O)[O-])c2)=NO3)cc1 (configuration not stated)	2	-2	52*	2	3	45	1	-2
Cc1ccc(C2=NN(C(=O)CN3CCN(C4CCS(=O)(=O)C4)CC3)C(c3ccco3)C2)cc1 (configuration not stated)	6	4	-10	-2	1	.	.	.
O=C(Nc1ccccc1-c1ccccc1)c1ccc(Cl)c([N+](=O)[O-])c1	-12	7	53*	-1	22	38	0	-1
Cc1noc(C)c1CSCC(=O)Nc1cc(C(F)(F)F)ccc1N1CCOCC1	-2	12	-6	-3	1	.	.	.
COc1ccc(C(=O)N2CCN(S(=O)(=O)c3ccc(Br)cc3)CC2)cc1	-6	-8	52*	-3	9	28	1	9
COc1cc2oc(=O)cc(CN(Cc3ccccc3)Cc3ccccc3)c2cc1Cl	12	.	45*	.	.	38	-1	-2
CC(C)C(NS(=O)(=O)c1ccccc1)C(=O)OCC(=O)NNC(=O)c1ccccc1 (configuration not stated)	-9	-40	53*	-8	-2	42	0	2
SMILES	CXCR6 block	APJ antag	EBI2 antag	APJ ag	CCR6 antagonist	EBI2 antag conf	EBI2 agonist	bGal cs
CCN1C(=O)c2ccc(C(=O)NCc3ccco3)cc2C1=O	-6	-12	-6	-7	1	.	.	.
COc1cc2cc(C(c3nnnn3C3CCCC3)N(C)C3CCCCC3)c(=O)[nH]c2cc1OC (configuration not stated)	8	-2	58*	-2	-7	54*	2	3
CC(=O)c1sc2nc(-c3cccs3)ccc2c1N	-6	-9	8	0	6	.	.	.
Cc1ccc(C)c(N2CCN(C(=O)c3csc4ccccc34)CC2)c1	2	19	48*	-5	15	32	1	3
Cc1ccc(NC(NC(=O)Cc2ccccc2)C(Cl)(Cl)Cl)cc1 (configuration not stated)	6	.	44*	.	21	6	1	5
O=C(CSc1ccc(Br)cc1)Nc1ccccc1N1CCOCC1	-3	2	43*	-7	10	42	1	6
COc1ccc(OCC(O)CN2CCC(CN3C(=O)c4cccc5cccc(c45)C3=O)CC2)cc1 (configuration not stated)	-14	3	44*	-6	22	20	1	6
CCOc1cc(/C=N/NC(=O)COc2nc(C)cc(COC)c2C#N)ccc1O	3	0	62*	-2	-15	36	2	1
CC(C)c1cc(Cn2c3ccccc3c(=O)n2C(C)Cn2cc(CCc3ccccc3)nn2)on1 (configuration not stated)	.	.	7	.	.	.	.	.
Cc1c(C(=O)Nc2ccccn2)sc2nc3n(c(=O)c12)CCC3	0	-10	-8	5	-5	.	.	.
COc1ccc(C2CCCN2C(=O)Nc2ccc(Cl)cc2)cc1OC (configuration not stated)	-6	0	59*	-2	11	49	1	6
O=C1CSC(c2ccc(F)c(F)c2)N1c1ccccc1F (configuration not stated)	-5	7	4	-3	9	.	.	.
CC(=O)Nc1ccc(S(=O)(=O)NCC(=O)OCC(=O)NCCc2ccccc2)cc1	-3	.	1	.	.	.	.	.
CN(C(=O)c1cccc(NC(=O)Cc2ccc(NC(=O)C3CCN(S(=O)(=O)c4cccc([N+](=O)[O-])c4)CC3)cc2)c1)C1CCC1	-5	.	77*	.	9	14	-2	-4
COc1cccc(CNc2ccc(C)c(Cl)c2)c1	-1	20	-11	-1	14	.	.	.

Source: PubChem (Sanford-Burnham Center for Chemical Genomics)
